Assay [1] has as its target T1, Neutrophil elastase (Homo sapiens) (UniProt P08246).
T1 sequence (whole entry): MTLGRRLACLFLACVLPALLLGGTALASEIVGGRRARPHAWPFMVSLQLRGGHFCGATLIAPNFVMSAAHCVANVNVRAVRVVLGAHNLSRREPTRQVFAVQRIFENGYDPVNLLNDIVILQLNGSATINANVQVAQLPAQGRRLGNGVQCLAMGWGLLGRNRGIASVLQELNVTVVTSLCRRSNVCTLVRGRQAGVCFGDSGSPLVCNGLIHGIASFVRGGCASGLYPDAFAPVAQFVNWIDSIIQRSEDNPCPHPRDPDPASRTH
The experiment in a line: Second order rate constant for inhibition of Human leukocyte elastase (major diastereomeric pair of enantiomer). The gist of the method: (§1)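 Human leukocyte elastase (20 μM stock in pH 5.0 acetate buffer) incubated with inhibitor added from DMSO stock in 0.1 M HEPES pH 7.2, 25 °C. Aliquots withdrawn at intervals are diluted into HEPES containing MeO-Suc-Ala-Ala-Pro-Val-p-NA, and initial rates are followed at 410 nm over 60 s against control incubations. k_obs comes from plots of v/v0 versus time (Kitz–Wilson incubation method).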

For assay [2], the target named is T1, Neutrophil elastase (Homo sapiens). The experiment in a line: Second order rate constant for inhibition of Human leukocyte elastase (minor diastereomeric pair of enantiomer); NI=no inhibition. The gist of the method: as §1
Assay [3] has the same target. Briefly: Second order rate constant for inhibition of Human leukocyte elastase (minor diastereomeric pair of enantiomer). The gist of the method: as §1
Assay [4] has the same target. The experiment in a line: Second order rate constant for inhibition of Human leukocyte elastase (major diastereomeric 2 pairs of enantiomer). The procedure, abridged: as §1

Activity calls are given as the source filed them. No cut-off for these calls is given here.

On to `CCOC(=O)C(OC(=O)c1ccc(OC)cc1)N1C(=O)C(CC)(CC)C1Sc1nc2ccccc2o1` (stereo unspecified), for which the k obs / 1 in assay [1] was 12.9 1/M 1/s.

`CCC1(CC)C(=O)N(COC(=O)Nc2ccc(OC)cc2)C1S(=O)(=O)c1ccccc1` (stereo unspecified): the k obs / 1 in assay [1] is 100 1/M 1/s. Regarding `CCOC(=O)C(OC(=O)NC(=O)[n+]1ccccc1C(=O)OC)N1C(=O)C(CC)(CC)C1S(=O)(=O)c1ccccc1` (stereo unspecified), the k obs / 1 in assay [1] is 26.6 1/M 1/s. Further, the “k obs / 1” value in assay [2] was “inactive”. As to `CCOC(=O)C(OC(=O)c1ccc(OC)cc1)N1CC(CC)(CC)C1=O` (stereo unspecified), the k obs / 1 in assay [1] is 10.7 1/M 1/s. Consider `CCC1(CC)C(=O)N(C2OC(=O)N(Cc3ccccc3)C2=O)C1S(=O)(=O)c1ccccc1` (stereo unspecified), for which the k obs / 1 in assay [3] was 51 1/M 1/s; in assay [1] it was 68.5 1/M 1/s. In the case of `CCOC(=O)C(OC(=O)NCc1ccccc1)N1C(=O)C(CC)(CC)C1Oc1ccccc1` (stereo unspecified), in assay [1], the k obs / 1 is 38.2 1/M 1/s. On to `CCC1(CC)C(=O)N(C2OC(=O)N(c3ccc(C)cc3)C2=O)C1Sc1nc2ccccc2o1` (stereo unspecified), for which the k obs / 1 in assay [4] is 80 1/M 1/s. Same read-out and setting: the same measure for `CCOC(=O)C(OC(=O)c1ccc(OC)cc1)N1C(=O)C(CC)(CC)C1S(=O)(=O)c1ccccc1` (stereo unspecified): 24.4 1/M 1/s. Regarding `CCC1(CC)C(=O)N(C2OC(=O)N(C(=O)[n+]3ccc(OC)cc3)C2=O)C1S(=O)(=O)c1ccccc1` (stereo unspecified), the k obs / 1 was 49.7 1/M 1/s in assay [3] and 43.2 1/M 1/s in assay [1]. Turning to `CCC1(CC)CN(C2OC(=O)N(Cc3ccccc3)C2=O)C1=O` (stereo unspecified), the k obs / 1 in assay [1] was 23.9 1/M 1/s. On the same count and under the same terms, the value for `CCC1(CC)C(=O)N(C(=O)NCc2ccccc2)C1Oc1ccc(C(=O)O)cc1` (stereo unspecified) was 1500 1/M 1/s. As for `CCC1(CC)C(=O)N(C2OC(=O)N(Cc3ccccc3)C2=O)C1Oc1ccccc1` (stereo unspecified), the values for the k obs / 1 in assay [3] and in assay [1] were 144 1/M 1/s and 115 1/M 1/s, respectively.

(Values after ChEMBL document CHEMBL1140332, “Design, synthesis, and enzymatic evaluation of N1-acyloxyalkyl- and N1-oxazolidin-2,4-dion-5-yl-substituted beta-lactams as novel inhibitors of human leukocyte elastase” (J Med Chem, 2005).)
